Active and inactive are the calls of the source. The calls are words filed in the database; no cut-off is given here.
Tests used:
[1] = target: T1, Human immunodeficiency virus type 1 reverse transcriptase (Human immunodeficiency virus 1, UniProt Q72547); assay: Inhibition of DNA polymerase activity of HIV1 reverse transcriptase
[2] = Inhibition of RNase H activity of HIV1 reverse transcriptase; design: species or system Human immunodeficiency virus 1
Method in brief: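 FRET assay: RT (6 nM) with fluorescein-RNA/DNA-dabcyl hybrid substrate, 1 mM DTT, ± inhibitor; fluorescence read after 30 min at 37 °C. Triplicates; IC50 interpolated from dose-response curves.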

[3] = Cytotoxicity against Jurkat cells by XTT assay; type: cell-based; settings: human
Method in brief: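 Jurkat cells; XTT read-out, absorbance 450 nm with 620 nm reference. CC50 = concentration reducing viability by 50% versus inhibitor-free control.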

[4] = target: T1, Human immunodeficiency virus type 1 reverse transcriptase; assay: Inhibition of HIV1 wild type p66/p51 reverse transcriptase
Method in brief: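 BH-10-derived p66/p51 RT, C-terminal His6 on p66, expressed in bacteria, Ni-NTA then cation exchange purified. Substrate mix: 50 µg/mL poly(rA)·oligo(dT)12-18, 50 µM dTTP, [3H]dTTP; 30 min 37 °C.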

[5] = Inhibition of drug-resistant reverse transcriptase […] mutant; design: species or system Human immunodeficiency virus 1
[6] = Inhibition of drug-resistant reverse transcriptase L100I-K103 mutant; design: species or system Human immunodeficiency virus 1
Method in brief: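 p66/p66 homodimer HIV-1 RT double mutant (His-tagged, E. coli-expressed, Ni-NTA purified). DNA polymerase activity: [3H]dTTP incorporation into poly(rA)n·oligo(dT)12-18. DMSO serial dilutions of inhibitor plus 14 ng RT in Tris-HCl pH 7.5/KCl/MgCl2, 10 min on ice, then substrate added, 30 min at 37 °C, scintillation counting. IC50 from a four-parameter logistic fit, from at least two experiments.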

[7] = target: Human immunodeficiency virus type 1 reverse transcriptase (Human immunodeficiency virus 1) (UniProt Q72547); assay: Inhibition of reverse transcriptase binding to DNA assessed as formation of RT-DNA complex by gel mobility shift assay
Method in brief: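 RT 1.5 pmol preincubated 10 min at 4 °C with compound at 250 and 625 µM final. Then 0.12 pmol 5'-32P-labeled 54-nt duplex DNA added, in 10 mM HEPES, 30 mM ammonium sulfate, 0.25 mM DTT, 0.1 mg/mL BSA, pH 8.0; 10 min 32 °C. Run on nondenaturing 6.5% polyacrylamide gel, TBE, 4 °C; autoradiography.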

[8] = test system: Human immunodeficiency virus 1; assay: Inhibition of DNA polymerase activity of reverse transcriptase pre-incubated with drug assessed as impairment of primer elongation by DNA polymerase primer-extension assay
Method in brief: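 Primer extension: 5′-32P-labelled 15-mer primed on circular φX174am3 template (4 nM T/P). RT (1.6 nM) preincubated 30 min on ice, with inhibitor before T/P addition, or with T/P for 5 min before inhibitor. Buffer 6.6 mM Tris-HCl pH 8.0, 4 mM DTT, 6 mM MgCl2, 33 mM NaCl, BSA, 20 µM each dNTP. Run 30 min at 37 °C; products resolved on gel and viewed by autoradiography.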

SMILES	IC50 [1] [µM]	IC50 [2] [µM]	CC50 [3] [µM]	further results
NC(=O)c1[nH]cnc1-c1ccccc1	300	–	–	–
NC(=O)c1[nH]cnc1-c1cccc(Cl)c1	79.8	> 312	> 312	–
N#CCC(=O)c1ccc(Cl)c(Br)c1	> 312	–	–	–
NC(=O)c1sc(N)nc1-c1ccc(Cl)c(Br)c1	118	–	–	–
NC(=O)c1scnc1-c1cccc(I)c1	> 312	–	–	–
NC(=O)c1[nH]cnc1-c1cccc(-c2ccccc2)c1	> 312	–	–	–
N#CCC(=O)Cc1cccc(I)c1	3.5	20	247	IC50 [4]: 3.5 µM; IC50 [5]: 9.9 µM; IC50 [6]: 9.4 µM; Activity [7]: inactive; Activity [8]: Active
NC(=O)CC(=O)c1cccc(Cl)c1	> 312	–	–	–
NC(=O)c1sc(N)nc1-c1cccc(C(=O)c2ccccc2)c1	44.1	> 312	> 312	–
NC(=O)c1sc(N)nc1-c1cccc(Cl)c1	54.4	> 312	> 312	–
N#CCC(=O)c1cccc(C(=O)c2ccccc2)c1	9.8	98	251	–
NC(=O)CC(=O)c1cccc(C(=O)c2ccccc2)c1	> 312	–	–	–
N#CCC(=O)c1cccc(-c2ccccc2)c1	33.4	84	233	–
NC(=O)c1[nH]cnc1-c1ccc(Cl)c(Br)c1	9.9	41	213	IC50 [4]: 9.9 µM; IC50 [5]: 26.4 µM; IC50 [6]: 19.8 µM; Activity [7]: inactive
NC(=O)c1sc(N)nc1-c1cccc(I)c1	125	–	–	–
NC(=O)CC(=O)c1cccc(-c2ccccc2)c1	> 312	–	–	–
Cc1ccnc2c1NC(=O)c1cccnc1N2C1CC1	–	–	–	Activity [7]: inactive; Activity [8]: Active
NC(=O)CC(=O)c1cccc(I)c1	29.6	> 312	> 312	–
NC(=O)c1sc(N)nc1-c1cccc(-c2ccccc2)c1	59.2	249	244	–
NC(=O)c1[nH]cnc1-c1cccc(C(=O)c2ccccc2)c1	> 312	–	–	–
NC(=O)c1sc(N)nc1-c1ccccc1	80.7	> 312	> 312	–
N#CCC(=O)c1cccc(Cl)c1	4.1	28	> 312	–
NC(=O)c1scnc1-c1cccc(-c2ccccc2)c1	> 312	–	–	–
NC(=O)c1scnc1-c1cccc(C(=O)c2ccccc2)c1	16.3	77	> 312	–
C[C@@H]1CC=C2[C@@H](CCC[C@@]2(C)CC[C@@]2(C)C3=CCCC(C)(C)[C@H]3CC[C@@H]2C)[C@]1(C)Cc1cc(OS(=O)(=O)O)ccc1OS(=O)(=O)O	–	–	–	Activity [7]: Active
N#CCC(=O)c1cccc(I)c1	> 312	–	–	–
NC(=O)c1scnc1-c1ccc(Cl)c(Br)c1	87.5	–	–	–
NC(=O)c1scnc1-c1ccccc1	283	–	–	–
CCOP(=O)(OCC)Oc1cccc(C(=O)CC#N)c1	64.3	112	> 312	–

— ChEMBL document CHEMBL1139885, “De novo parallel design, synthesis and evaluation of inhibitors against the reverse transcriptase of human immunodeficiency virus type-1 and drug-resistant variants” (J Med Chem, 2007)
